The test system of experiment [1] is Candida albicans. Put plainly: Antifungal activity against Candida albicans PCA-2 after 48 hrs by broth microdilution assay. In kind it is functional. The following applies: PCA-2, 48 h. A digest of the protocol:
(§1)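 Yeasts kept on Sabouraud agar by serial passage. A single colony was suspended in saline, washed twice, counted by hemocytometer and added at 5 × 10⁴ CFU in RPMI 1640/MOPS pH 7.0 to serial compound dilutions. Compounds were stocked in 20% ethanol. Incubation was at 37 °C. MIC is the lowest concentration giving complete growth inhibition, read visually.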

In experiment [2] the test system is Candida albicans. Nature of the experiment: Antifungal activity against Candida albicans CA-6 after 24 hrs by broth microdilution assay. Format: functional. The following applies: CA-6, 24 h. A digest of the protocol:
as §1
In general terms: Broth dilution looks for growth in wells or tubes with falling amounts of substance.

Experiment [3] deals with Pichia kudriavzevii. Put plainly: Antifungal activity against Candida krusei after 48 hrs by broth microdilution assay. Format: functional. Summed up:
as §1

Experiment [4] concerns Cryptococcus neoformans. Put plainly: Antifungal activity against Cryptococcus neoformans 6995 after 48 hrs by broth microdilution assay. Format: functional. The following applies: Cryptococcus neoformans, 6995, 48 h.
The test system of experiment [5] is Candida albicans. Put plainly: Antifungal activity against Candida albicans CA-6 infected in CD1 mouse assessed as reduction of inflammatory foci in kidney at 10 mg/kg, ip pretreated 2 hrs before fungus-challenge and once daily for 6 days measured 7 days post-infection by periodic acid-Schiff staining. In kind it is functional, organism-based. The arrangement: dose 10 mg/kg. A digest of the protocol:
(§2)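 CD1 mice were challenged i.v. with 7 × 10⁵ CA-6 per mouse. Dosing was 10 mg/kg 2 h before challenge, then once daily for 6 days. Kidneys were excised 7 days post-infection, formalin-fixed and paraffin-embedded. Sections were stained with periodic acid-Schiff and assessed histologically for fungal cells and inflammatory foci.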

Experiment [6] concerns Candida albicans. Put plainly: Antifungal activity against Candida albicans CA-6 infected in CD1 mouse assessed as survival from fungus-induced mortality at 10 mg/kg, ip pretreated 2 hrs before fungus-challenge and once daily for 6 days. Format: functional. A digest of the protocol:
(§3)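 Female outbred CD1 mice, 8–10 weeks old, infected i.v. on day 0 with C. albicans CA-6 blastospores (7 × 10⁵/mouse). Given 10 mg/kg i.p. 2 h before infection, then once daily for 6 consecutive days. Vehicle was 0.2 ml 2% EtOH in saline i.p. Survival monitored over a 30-day observation period. Three repeat experiments, 4 animals/group.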

For experiment [7], the system named is Candida albicans. Put plainly: Antifungal activity against Candida albicans CA-6 after 48 hrs by broth microdilution assay. Format: functional. The following applies: CA-6, 48 h. Summed up: as §1
The test system of experiment [8] is Candida albicans. Put plainly: Antifungal activity against Candida albicans CA-6 infected in CD1 mouse assessed as reduction fungal cell number in kidney at 10 mg/kg, ip pretreated 2 hrs before fungus-challenge and once daily for 6 days measured 7 days post-infection by periodic acid-Schiff staining. In kind it is functional, organism-based. On the set-up: dose 10 mg/kg. Summed up:
as §2

Experiment [9] deals with Candida parapsilosis. Nature of the experiment: Antifungal activity against Candida parapsilosis after 48 hrs by broth microdilution assay. Format: functional. The following applies: Lodderomyces parapsilosis. Summed up: as §1
Experiment [10] concerns Candida albicans. Nature of the experiment: Antifungal activity against Candida albicans CA-6 infected in CD1 mouse assessed as reduction of fungal burden in kidneys at 10 mg/kg, ip pretreated 2 hrs before fungus-challenge and once daily for 6 days measured 7 days post-infection. In kind it is functional, organism-based. On the set-up: dose 10 mg/kg. The following applies: Kidney. A digest of the protocol: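 Female outbred CD1 mice, 8–10 weeks old, were infected i.v. on day 0 with 2.5 × 10⁵ CA-6 blastospores. Dosing was 10 mg/kg i.p. 2 h before challenge, then daily for 6 days; vehicle was 0.2 ml 2% EtOH in saline i.p. At day 7, kidney homogenates were serially diluted and plated on Sabouraud agar for CFU. Three experiments, 4 mice/group.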

The test system of experiment [11] is Candida albicans. Put plainly: Antifungal activity against Candida albicans CA-6 infected in CD1 mouse assessed as reduction of fungal burden in kidneys treated with 0.3 ml serum of 10 mg/kg, ip dosed mouse collected after 1 hr determined 7 days post-infection. In kind it is functional, organism-based. The arrangement: dose 10 mg/kg. The following applies: Kidney. Summed up: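 Donor mice received 10 mg/kg i.p. or vehicle (0.2 ml 2% EtOH in saline); serum was collected 1 h later. Recipient CD1 mice received 0.3 ml serum i.p. 1 h before i.v. challenge with 7 × 10⁵ CA-6 per mouse. Kidney CFU were counted on Sabouraud agar 7 days after challenge.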

The subject of experiment [12] is Candida albicans. Nature of the experiment: Antifungal activity against Candida albicans PCA-2 after 24 hrs by broth microdilution assay. Format: functional. The following applies: PCA-2, 24 h. Summed up: as §1
In experiment [13] the test system is Cryptococcus neoformans. Put plainly: Antifungal activity against Cryptococcus neoformans CAP67 after 48 hrs by broth microdilution assay. The following applies: CAP67, 48 h. Format: functional.
Experiment [14] concerns Nakaseomyces glabratus. Put plainly: Antifungal activity against Candida glabrata after 48 hrs by broth microdilution assay. In kind it is functional. Summed up: as §1
In experiment [15] the test system is Pichia kudriavzevii. Put plainly: Antifungal activity against Candida krusei after 24 hrs by broth microdilution assay. Format: functional. Summed up:
as §1

The subject of experiment [16] is Candida parapsilosis. Nature of the experiment: Antifungal activity against Candida parapsilosis after 24 hrs by broth microdilution assay. The following applies: Lodderomyces parapsilosis. In kind it is functional. Summed up: as §1
Experiment [17] concerns Nakaseomyces glabratus. Nature of the experiment: Antifungal activity against Candida glabrata after 24 hrs by broth microdilution assay. Format: functional. A digest of the protocol:
as §1

The test system of experiment [18] is Candida albicans. Put plainly: Antifungal activity against Candida albicans CA-6 infected in CD1 mouse assessed as survival days in 30 days observation period at 10 mg/kg, ip pretreated 2 hrs before fungus-challenge and once daily for 6 days. In kind it is functional. The following applies: route intraperitoneal. A digest of the protocol: as §3

≈ marks a conversion by molar mass, not a printed value. Calls of active or inactive are those of the source. The calls are words filed in the database; no cut-off is given here.

As a reminder, the MIC is the lowest concentration found to suppress growth.

Turning to `CCCCC1Oc2ccc(OC[C@@H]3CO[C@](Cn4ccnc4)(c4ccc(Cl)cc4Cl)O3)cc2N(C)C1=O` (relative stereo), the minimum inhibitory concentration (MIC) in the experiment on Candida albicans [1] is greater than 500 µg/mL; in the experiment with Candida albicans [2], 0.49 µg/mL (≈ 0.897 µM); in the experiment with Pichia kudriavzevii [3], 7.8 µg/mL (≈ 14.3 µM); in the experiment on Cryptococcus neoformans [4], 7.8 µg/mL (≈ 14.3 µM); against Candida albicans [7], 0.49 µg/mL (≈ 0.897 µM); against Candida parapsilosis [9] it was 500 µg/mL (≈ 915 µM). Further, the minimum inhibitory concentration (MIC) in the experiment on Candida albicans [12] was greater than 500 µg/mL; against Cryptococcus neoformans [13] it was 3.9 µg/mL (≈ 7.14 µM); in the experiment with Nakaseomyces glabratus [14], greater than 500 µg/mL; against Pichia kudriavzevii [15], 3.9 µg/mL (≈ 7.14 µM); in the experiment with Candida parapsilosis [16] it was 125 µg/mL (≈ 229 µM); with Nakaseomyces glabratus [17], 62.5 µg/mL (≈ 114 µM). Further, the outcome with Candida albicans [5], in the experiment with Candida albicans [8], with Candida albicans [10] and in the experiment with Candida albicans [11] was Active. In the experiment with Candida albicans [6] (route intraperitoneal), the Activity is 50%.

With `CN1C(=O)COc2ccc(OC[C@@H]3CO[C@](Cn4ccnc4)(c4ccc(Cl)cc4Cl)O3)cc21` (relative stereo), the MIC against Candida albicans [1] is greater than 500 µg/mL; against Candida albicans [2], 0.49 µg/mL (≈ 0.999 µM); in the experiment with Pichia kudriavzevii [3], greater than 500 µg/mL; in the experiment on Cryptococcus neoformans [4], 1.95 µg/mL (≈ 3.98 µM); against Candida albicans [7], 0.49 µg/mL (≈ 0.999 µM); in the experiment with Candida parapsilosis [9] it was greater than 500 µg/mL. The MIC against Candida albicans [12] is greater than 500 µg/mL; with Cryptococcus neoformans [13], 0.03 µg/mL (≈ 0.0612 µM); in the experiment on Nakaseomyces glabratus [14], 250 µg/mL (≈ 510 µM); in the experiment on Pichia kudriavzevii [15], 15.6 µg/mL (≈ 31.8 µM); against Candida parapsilosis [16], greater than 500 µg/mL; with Nakaseomyces glabratus [17] it was 15.6 µg/mL (≈ 31.8 µM). For the same compound, the result with Candida albicans [6] was inactive.

As to `CN1C(=O)COc2ccc(OC[C@H]3CO[C@](Cn4ccnc4)(c4ccc(Cl)cc4Cl)O3)cc21` (relative stereo), the minimal inhibitory concentration (MIC) was greater than 500 µg/mL against Candida albicans [1]; 0.49 µg/mL (≈ 0.999 µM) in the experiment on Candida albicans [2]; greater than 500 µg/mL in the experiment on Pichia kudriavzevii [3]; 0.24 µg/mL (≈ 0.489 µM) against Cryptococcus neoformans [4]; 0.49 µg/mL (≈ 0.999 µM) in the experiment with Candida albicans [7]; greater than 500 µg/mL in the experiment on Candida parapsilosis [9]. Besides, the MIC in the experiment with Candida albicans [12] was greater than 500 µg/mL; against Cryptococcus neoformans [13], 0.0019 µg/mL (≈ 0.00387 µM); in the experiment with Nakaseomyces glabratus [14] it was greater than 500 µg/mL; against Pichia kudriavzevii [15], 15.6 µg/mL (≈ 31.8 µM); in the experiment with Candida parapsilosis [16], 250 µg/mL (≈ 510 µM); against Nakaseomyces glabratus [17] it was 7.8 µg/mL (≈ 15.9 µM). Besides, the result in the experiment on Candida albicans [6] was inactive.

Regarding `CCCCC1Oc2ccc(OC[C@H]3CO[C@](Cn4ccnc4)(c4ccc(Cl)cc4Cl)O3)cc2N(C)C1=O` (relative stereo), the minimum inhibitory concentration (MIC) came out at 125 µg/mL (≈ 229 µM) in the experiment on Candida albicans [1]; 0.49 µg/mL (≈ 0.897 µM) in the experiment with Candida albicans [2]; 3.9 µg/mL (≈ 7.14 µM) with Pichia kudriavzevii [3]; 7.8 µg/mL (≈ 14.3 µM) against Cryptococcus neoformans [4]; 0.49 µg/mL (≈ 0.897 µM) in the experiment with Candida albicans [7]; 31.2 µg/mL (≈ 57.2 µM) against Candida parapsilosis [9]. For the same compound, the minimum inhibitory concentration (MIC) in the experiment on Candida albicans [12] came to 125 µg/mL (≈ 229 µM); against Cryptococcus neoformans [13], 1.95 µg/mL (≈ 3.57 µM); with Nakaseomyces glabratus [14], 125 µg/mL (≈ 229 µM); against Pichia kudriavzevii [15], 3.9 µg/mL (≈ 7.14 µM); in the experiment on Candida parapsilosis [16], 31.2 µg/mL (≈ 57.2 µM); with Nakaseomyces glabratus [17], 31.2 µg/mL (≈ 57.2 µM). Also, in the experiment on Candida albicans [18], the Activity amounted to 23 days. The result in the experiment on Candida albicans [5], in the experiment on Candida albicans [8], in the experiment with Candida albicans [10] and with Candida albicans [11] was Active.

For `OC(Cn1cncn1)(Cn1cncn1)c1ccc(F)cc1F` [FLUCONAZOLE], the minimum inhibitory concentration (MIC) against Candida albicans [1] is greater than 500 µg/mL; in the experiment on Candida albicans [2] it was less than 0.0076 µg/mL; against Pichia kudriavzevii [3] it was greater than 500 µg/mL; against Cryptococcus neoformans [4], 3.9 µg/mL (≈ 12.7 µM); in the experiment with Candida albicans [7] it was less than 0.0076 µg/mL; in the experiment with Candida parapsilosis [9], 15.6 µg/mL (≈ 50.9 µM). The MIC was greater than 500 µg/mL in the experiment with Candida albicans [12]; 0.49 µg/mL (≈ 1.6 µM) in the experiment on Cryptococcus neoformans [13]; 250 µg/mL (≈ 816 µM) against Nakaseomyces glabratus [14]; 250 µg/mL (≈ 816 µM) against Pichia kudriavzevii [15]; 7.8 µg/mL (≈ 25.5 µM) in the experiment on Candida parapsilosis [16]; 125 µg/mL (≈ 408 µM) in the experiment on Nakaseomyces glabratus [17]. Moreover, the outcome with Candida albicans [5], with Candida albicans [8], in the experiment on Candida albicans [10] and in the experiment with Candida albicans [11] was Active. In addition, the Activity in the experiment on Candida albicans [6] (route intraperitoneal) was 75%.

`CC(=O)N1CCN(c2ccc(OCC3COC(Cn4ccnc4)(c4ccc(Cl)cc4Cl)O3)cc2)CC1` (centres undefined) [KETOCONAZOLE]: the MIC is 15.6 µg/mL (≈ 29.4 µM) with Candida albicans [1]; less than 0.0076 µg/mL against Candida albicans [2]; 0.97 µg/mL (≈ 1.83 µM) in the experiment on Pichia kudriavzevii [3]; 0.00095 µg/mL (≈ 0.00179 µM) in the experiment on Cryptococcus neoformans [4]; less than 0.0076 µg/mL in the experiment on Candida albicans [7]; 0.00095 µg/mL (≈ 0.00179 µM) against Candida parapsilosis [9]. In addition, the minimal inhibitory concentration (MIC) is 15.6 µg/mL (≈ 29.4 µM) against Candida albicans [12]; 0.00012 µg/mL (≈ 0.000226 µM) against Cryptococcus neoformans [13]; 1.95 µg/mL (≈ 3.67 µM) in the experiment on Nakaseomyces glabratus [14]; 0.49 µg/mL (≈ 0.922 µM) against Pichia kudriavzevii [15]; less than 6e-05 µg/mL in the experiment on Candida parapsilosis [16]; 0.12 µg/mL (≈ 0.226 µM) in the experiment with Nakaseomyces glabratus [17].

For the origin of these results see ChEMBL document CHEMBL1158430, “Bulky 1,4-benzoxazine derivatives with antifungal activity” (2009).
